{"source": "ChEMBL document CHEMBL1151927", "about": "“CSI-FID: high throughput label-free detection of DNA binding molecules” (Bioorg Med Chem Lett, 2009)", "type_in_all_cases": "nucleic-acid assay", "key": {"Nucleic Acid [1]": {"tested_on": "Nucleic Acid", "test": "Displacement of ethidium bromide from DNA AAAT region by […] analysis", "outline": "(§1)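 CSI microarray of hairpinned dsDNA probes covering all 9 bp permutations. The array was incubated 1 h with 6 μM EtBr in binding buffer (100mM NaCl, 100mM Tris pH 8.0). Unlabeled ligand (3 μM) was then added to the EtBr solution for a further 1 h to reach equilibrium. Per-feature ratio of displaced to undisplaced EtBr fluorescence, expressed as FD = 1−(1−Rseq)/(1−RMax).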"}, "Nucleic Acid [2]": {"tested_on": "Nucleic Acid", "test": "Displacement of ethidium bromide from DNA ATAA region by […] analysis", "outline": "as §1"}, "Nucleic Acid [3]": {"tested_on": "Nucleic Acid", "test": "Displacement of ethidium bromide from DNA ATTA region by […] analysis", "outline": "as §1"}, "Nucleic Acid [4]": {"tested_on": "Nucleic Acid", "test": "Displacement of ethidium bromide from DNA TTAA region by […] analysis", "outline": "as §1"}, "Nucleic Acid [5]": {"tested_on": "Nucleic Acid", "test": "Displacement of ethidium bromide from DNA TGAATAA region at 3 uM by […] analysis", "outline": "as §1"}, "Nucleic Acid [6]": {"tested_on": "Nucleic Acid", "test": "Displacement of ethidium bromide from DNA TATTAGA region at 3 uM by […] analysis", "outline": "as §1"}, "Nucleic Acid [7]": {"tested_on": "Nucleic Acid", "test": "Displacement of ethidium bromide from DNA TATA region by […] analysis", "outline": "as §1"}, "Nucleic Acid [8]": {"biological_target": "Nucleic Acid", "test": "Binding affinity to minor groove region of DNA"}, "Nucleic Acid [9]": {"tested_on": "Nucleic Acid", "test": "Displacement of ethidium bromide from DNA TAAA region by […] analysis", "outline": "as §1"}, "Nucleic Acid [10]": {"tested_on": "Nucleic Acid", "test": "Displacement of ethidium bromide from DNA AATA region by […] analysis", "outline": "as §1"}, "Nucleic Acid [11]": {"tested_on": "Nucleic Acid", "test": "Displacement of ethidium bromide from minor groove region of DNA at 3 uM by […] analysis", "outline": "as §1"}, "Nucleic Acid [12]": {"tested_on": "Nucleic Acid", "test": "Displacement of ethidium bromide from DNA ATAT region by […] analysis", "outline": "as §1"}, "Nucleic Acid [13]": {"tested_on": "Nucleic Acid", "test": "Displacement of ethidium bromide from DNA AAAA region by […] analysis", "outline": "as §1"}, "Nucleic Acid [14]": {"tested_on": "Nucleic Acid", "test": "Displacement of ethidium bromide from DNA TAGAATA region at 3 uM by […] analysis", "outline": "as §1"}}, "note": "Active and inactive are the calls of the source. The rule behind the calls is not given here."}
{"smiles": "Cn1cc(NC(=O)c2cc(NC(=O)CNC(=N)N)cn2C)cc1C(=O)NCCC(=N)N", "note": "[NETROPSIN]", "values": [{"measurement": "Activity", "setting": "Nucleic Acid [1]", "result": "Active"}, {"measurement": "Activity", "setting": "Nucleic Acid [2]", "result": "Active"}, {"measurement": "Activity", "setting": "Nucleic Acid [3]", "result": "Active"}, {"measurement": "Activity", "setting": "Nucleic Acid [4]", "result": "Active"}, {"measurement": "Activity", "setting": "Nucleic Acid [5]", "result": "Active"}, {"measurement": "Activity", "setting": "Nucleic Acid [6]", "result": "Active"}, {"measurement": "Activity", "setting": "Nucleic Acid [7]", "result": "Active"}, {"measurement": "Kd", "setting": "Nucleic Acid [8]", "result": 1, "unit": "nM"}, {"measurement": "Activity", "setting": "Nucleic Acid [9]", "result": "Active"}, {"measurement": "Activity", "setting": "Nucleic Acid [10]", "result": "Active"}, {"measurement": "Activity", "setting": "Nucleic Acid [11]", "result": "Active"}, {"measurement": "Activity", "setting": "Nucleic Acid [12]", "result": "Active"}, {"measurement": "Activity", "setting": "Nucleic Acid [13]", "result": "Active"}, {"measurement": "Activity", "setting": "Nucleic Acid [14]", "result": "Active"}]}
